The source made the active and inactive calls. The rule behind the calls is not given here.
Experiments:
[1] = Inhibition of amyloid beta (1-42) aggregation by thioflavin T fluorescence method
How it was run: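 Compound (2 μL of 0.1–10.0 mM) was mixed with 4 μL of 50 μM Aβ1-42 in PBS pH 7.4 containing 11% ethanol, 2 h at room temperature. Then 40 μM ThT in PBS/10% ethanol was added. Fluorescence was read with excitation 430 nm and emission 488 nm.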

[2] = Inhibition of amyloid beta (12-28) fibrillation assessed as decrease in alpha-helix component at 3:1 compound to protein ratio by CD spectroscopy assay; conditions: concentration not given here
[3] = Inhibition of gamma-secretase by fluorogenic substrate assay
How it was run: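 Membrane protein (10 μg/well) was incubated with 6 μM fluorogenic substrate and compound in reaction buffer, 100 μL final, at 37 C for 5 h. Fluorescence was read at excitation 355 nm and emission 440 nm. L685,458 was the reference inhibitor. Dose-response curves were fitted by nonlinear regression.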

[4] = Inhibition of amyloid beta (1 to 42) fibrillation after 5 days at 37 degC by PICUP assay
How it was run: (§1)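 Aβ1-42 was HFIP-treated, sonicated 30 min, dried under nitrogen and redissolved in water. Photo-crosslinking used Ru(bpy)3Cl2 and APS (Aβ/Ru/APS 1/4/80) under a 150 W xenon lamp for 3 s, then quench, 95 C for 5 min and 15% tricine SDS-PAGE. Monomer/(dimer+tetramer) band pixels were compared.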

[5] = system: PC-12; assay: Neuroprotective activity against rat PC12 cells assessed as reversal of amyloid beta (1 to 42)-induced neuronal damage in at 3 uM after 48 hrs by MTT assay; type: functional
How it was run: (§2)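 Differentiated PC-12 cells (10 000/well) received compound diluted in Aβ1-42 solution (5% DMSO water stock), giving final 10 μM Aβ1-42 with 0–3 μM compound (0.01–3 μM; dose curve 0.003–3 μM), for 48 h. MTT absorbance at 570 nm was normalized to full-kill and media controls. 3 independent experiments × 3 replicates.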

[6] = Inhibition of amyloid beta (12-28) fibrillation assessed as increase in beta-sheet conformation at 3:1 compound to protein ratio by CD spectroscopy assay; conditions: concentration not given here
How it was run: (§3)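 HFIP-treated Aβ12-28 was dissolved in 50% TFE/water at 80 μM, with compound at 1:3 protein:compound. CD spectra were taken in a 0.1 cm path cuvette. Secondary-structure content (helix, β-sheet, turn) was obtained by spectral deconvolution.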

[7] = system: PC-12; assay: Neuroprotective activity against rat PC12 cells assessed as reversal of amyloid beta (1 to 42)-induced neuronal damage in at 1 uM after 48 hrs by MTT assay; type: functional; how it was run: as §2
[8] = system: PC-12; assay: Cytotoxicity against rat PC12 cells at 1 uM by MTT assay; type: cell-based; conditions: pc-12, 1 µM
How it was run: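 Differentiated PC-12 cells in DMEM with 10% heat-inactivated FBS and 2 mM L-glutamine, 37 C, 5% CO2. Plated at 10 000 cells/well and treated 24 h later with compound diluted in medium (0.1 nM to 100 μM) for 48 h. MTT read at 570 nm. Viability scaled between media and 5 μM staurosporine controls. At least 3 independent experiments × 3 replicates.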

[9] = Inhibition of amyloid beta (1 to 42) fibrillation after 27 days by AFM assay; conditions: in the assay text read “after 17 days” for “after 27 days”
How it was run: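 For fibril formation, 200 μM Aβ1-42 in water/DMSO was kept 17 days at 37 C. These fibrils were then incubated with compound (10 mM stock) or DMSO for 27 days at 37 C. Samples were diluted 5-fold in water, dried on mica and imaged by tapping-mode AFM.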

[10] = Inhibition of amyloid beta (12-28) fibrillation assessed as increase in beta-turn conformational component at 3:1 compound to protein ratio by CD spectroscopy assay; conditions: concentration not given here; how it was run: as §3
[11] = Inhibition of amyloid beta (1 to 42) fibrillation after 5 days at -80 degC by PICUP assay; how it was run: as §1
[12] = system: PC-12; assay: Neuroprotective activity against rat PC12 cells assessed as reversal of amyloid beta (1 to 42)-induced neuronal damage after 48 hrs by MTT assay; type: functional, cell-based; how it was run: as §2

IC50 ([1]; read-out: IC50) [µM] | IC50 [1] | SMILES | other results
110 | – | CC(C)(c1ccc(OCC(O)CN2CCCCC2)cc1)c1ccc(OCC(O)CN2CCCCC2)cc1 (stereo not drawn) | –
70 | – | Cc1cc(C2(c3cc(C)c(OCC(O)CN4CCN(C)CC4)c(C)c3)CCCCC2)cc(C)c1OCC(O)CN1CCN(C)CC1 (stereo not drawn) | –
– | Not Active | Cc1cc(C)cc(NCC(O)COc2c(C)cc(C(C)(C)c3cc(C)c(OCC(O)CNc4cc(C)cc(C)c4)c(C)c3)cc2C)c1 (stereo not drawn) | –
6.2 | – | Cc1cc(C(C)(C)c2cc(C)c(OCC(O)CN3CCN(Cc4ccccc4)CC3)c(C)c2)cc(C)c1OCC(O)CN1CCN(Cc2ccccc2)CC1 (stereo not drawn) | –
24 | – | CN1CCN(CC(O)COc2c(Br)cc(C(c3cc(Br)c(OCC(O)CN4CCN(C)CC4)c(Br)c3)(C(F)(F)F)C(F)(F)F)cc2Br)CC1 (stereo not drawn) | –
– | Not Active | Cc1cc(C(C)(C)c2ccc(OCC(O)CN3CCOCC3)c(C)c2)ccc1OCC(O)CN1CCOCC1 (stereo not drawn) | –
20 | – | Cc1cc(C(C)(C)c2cc(C)c(OCC(O)CN3CCC4(CC3)OCCO4)c(C)c2)cc(C)c1OCC(O)CN1CCC2(CC1)OCCO2 (stereo not drawn) | –
– | Not Active | CN1CCN(CC(O)COc2ccc(C(C)(C)c3ccc(OCC(O)CN4CCN(C)CC4)cc3)cc2)CC1 (stereo not drawn) | –
26 | – | CC(C)(c1cc(Br)c(OCC(O)CN2CCOCC2)c(Br)c1)c1cc(Br)c(OCC(O)CN2CCOCC2)c(Br)c1 (stereo not drawn) | –
4.7 | – | CC(C)(c1cc(Br)c(OCC(O)CN2CCC3(CC2)OCCO3)c(Br)c1)c1cc(Br)c(OCC(O)CN2CCC3(CC2)OCCO3)c(Br)c1 (stereo not drawn) | –
11 | – | Cc1cc(C(C)(C)c2cc(C)c(OCC(O)CN3CCCC3)c(C)c2)cc(C)c1OCC(O)CN1CCCC1 (stereo not drawn) | –
8.9 | – | Cc1cc(C(C)(C)c2cc(C)c(OCC(O)CN3CC(C)CC(C)C3)c(C)c2)cc(C)c1OCC(O)CN1CC(C)CC(C)C1 (stereo not drawn) | –
– | Not Active | Cc1cc(C(C)(C)c2cc(C)c(OCC(O)CN3CCN(C)CC3)c(C)c2)cc(C)c1OCC(O)CN1CCN(C)CC1 (stereo not drawn) | –
24 | – | CN1CCN(CC(O)COc2c(Br)cc(C3(c4cc(Br)c(OCC(O)CN5CCN(C)CC5)c(Br)c4)CCCC3)cc2Br)CC1 (stereo not drawn) | –
– | Not Active | OC(COc1c(Br)cc(C(c2cc(Br)c(OCC(O)CN3CCOCC3)c(Br)c2)(C(F)(F)F)C(F)(F)F)cc1Br)CN1CCOCC1 (stereo not drawn) | –
4.8 | – | CC1CC(C)CN(CC(O)COc2c(Br)cc(C(C)(C)c3cc(Br)c(OCC(O)CN4CC(C)CC(C)C4)c(Br)c3)cc2Br)C1 (stereo not drawn) | inhibition [2]: 40.4%; IC50 [3]: 5.57 µM; inhibition [4]: Active; Activity [5]: 104.2%; inhibition [6]: 17.4%; Activity [7]: 96.6%; Activity [8]: Non-toxic; inhibition [9]: Active; inhibition [10]: 13.7%; inhibition [11]: Active; Activity [12]: Dose-dependent effect; IC50 ([12]; PC-12, 48 h): 0.8 µM
0.4 | – | Cc1cc(C(C)(C)c2cc(C)c(OCC(O)CN3CCN(C(=O)OC(C)(C)C)CC3)c(C)c2)cc(C)c1OCC(O)CN1CCN(C(=O)OC(C)(C)C)CC1 (stereo not drawn) | IC50 [3]: 1.82 µM
– | Not Active | Cc1cc(C2(c3cc(C)c(OCC(O)CN4CCOCC4)c(C)c3)CCCCCC2)cc(C)c1OCC(O)CN1CCOCC1 (stereo not drawn) | –

IC50 ([1]; read-out: IC50) [µM] | IC50 [1] | SMILES | other results
0.27 | – | CCCCN(CCCC)CC(O)COc1c(Br)cc(C(C)(C)c2cc(Br)c(OCC(O)CN(CCCC)CCCC)c(Br)c2)cc1Br (stereo not drawn) | –
– | Not Active | Cc1cc(C2(c3cc(C)c(OCC(O)CN4CCOCC4)c(C)c3)CCCCC2)cc(C)c1OCC(O)CN1CCOCC1 (stereo not drawn) | –
25 | – | CC(c1cc(Br)c(OCC(O)CN2CCN(C)CC2)c(Br)c1)c1cc(Br)c(OCC(O)CN2CCN(C)CC2)c(Br)c1 (stereo not drawn) | –
– | Not Active | OC(COc1ccc(C(c2ccc(OCC(O)CN3CCOCC3)cc2)(C(F)(F)F)C(F)(F)F)cc1)CN1CCOCC1 (stereo not drawn) | –
– | Not Active | CC(C)(C)c1ccc(NCC(O)COc2c(Br)cc(C(C)(C)c3cc(Br)c(OCC(O)CNc4ccc(C(C)(C)C)cc4)c(Br)c3)cc2Br)cc1 (stereo not drawn) | –
380 | – | CN1CCN(CC(O)COc2ccc(C(c3ccc(OCC(O)CN4CCN(C)CC4)cc3)(C(F)(F)F)C(F)(F)F)cc2)CC1 (stereo not drawn) | –
13 | – | CN1CCN(CC(O)COc2ccc(C3(c4ccc(OCC(O)CN5CCN(C)CC5)c(Br)c4)CCCCC3)cc2Br)CC1 (stereo not drawn) | –
– | Not Active | CC(C)(c1ccc(OCC(O)CN2CCOCC2)cc1)c1ccc(OCC(O)CN2CCOCC2)cc1 (stereo not drawn) | –
32 | – | Cc1cc(C2(c3cc(C)c(OCC(O)CN4CCN(C)CC4)c(C)c3)CCCCCC2)cc(C)c1OCC(O)CN1CCN(C)CC1 (stereo not drawn) | –
– | Not Active | OC(COc1c(Br)cc(C2(c3cc(Br)c(OCC(O)CN4CCOCC4)c(Br)c3)CCCC2)cc1Br)CN1CCOCC1 (stereo not drawn) | –
56 | – | Cc1cc(C2(c3cc(C)c(OCC(O)CN4CCN(C)CC4)c(C)c3)CCCC2)cc(C)c1OCC(O)CN1CCN(C)CC1 (stereo not drawn) | –
– | Not Active | Cc1cc(C2(c3cc(C)c(OCC(O)CN4CCOCC4)c(C)c3)CCCC2)cc(C)c1OCC(O)CN1CCOCC1 (stereo not drawn) | –
23 | – | CN1CCN(CC(O)COc2c(Br)cc(C(C)(C)c3cc(Br)c(OCC(O)CN4CCN(C)CC4)c(Br)c3)cc2Br)CC1 (stereo not drawn) | –
6.2 | – | Cc1cc(C(C)(C)c2cc(C)c(OCC(O)CN3CCCCCC3)c(C)c2)cc(C)c1OCC(O)CN1CCCCCC1 (stereo not drawn) | –
– | Not Active | Cc1cc(C(C)(C)c2cc(C)c(OCC(O)CNc3ccc(C(C)(C)C)cc3)c(C)c2)cc(C)c1OCC(O)CNc1ccc(C(C)(C)C)cc1 (stereo not drawn) | –
– | Not Active | Cc1cc(C(C)(C)c2cc(C)c(OCC(O)CN3CCOCC3)c(C)c2)cc(C)c1OCC(O)CN1CCOCC1 (stereo not drawn) | –
43 | – | Cc1cc(C(C)(C)c2cc(C)c(OCC(O)CN3CCCCC3)c(C)c2)cc(C)c1OCC(O)CN1CCCCC1 (stereo not drawn) | –

Reference: ChEMBL document CHEMBL1268869, “Structural optimization and biological evaluation of substituted bisphenol A derivatives as beta-amyloid peptide aggregation inhibitors” (J Med Chem, 2010)
